Experimental findings from ChEMBL document CHEMBL1153571, “New imidazo[1,2-a]quinoxaline derivatives: synthesis and in vitro activity against human melanoma” (Eur J Med Chem, 2009) are described below.

SMILES strings stand for the structures.

The subject of the assay is A-375. The assay can be described thus: Cytotoxicity against human A375 cells after 96 hrs by MTT assay. Type of assay: functional, cell-based. The conditions noted are these: A-375, 96 h. The gist of the method: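 A375 human melanoma cells (ATCC) in RPMI-1640 with 10% heat-inactivated FBS, 2 mM L-glutamine, penicillin/streptomycin/amphotericin B, 37 °C, 5% CO2. Plated at 5000 cells/well, attached overnight. Compounds added in 1% DMSO/medium over a log dilution range and left for 96 h. MTT then added for 4 h at 37 °C. Formazan dissolved in isopropanol/1 M HCl (96/4), read at 570 nm. Survival expressed as % of vehicle control, IC50 taken from sigmoidal curves. At least three experiments in triplicate.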
On the technique in general: Tetrazolium dyes change colour on reduction, which living cells bring about.

Usually IC50 stands for the point on the concentration scale where inhibition reaches its midpoint. Lower therefore signals greater potency.

On to `CNc1nc2ccccc2n2c(-c3ccoc3)cnc12`, for which the IC50 turned out to be 74.1 µM.
Take `CNc1nc2ccccc2n2c(-c3cccc(OC)c3)cnc12`: the IC50 is 0.2 µM.
Regarding `CNc1nc2ccccc2n2c(-c3cccc(Cl)c3)cnc12`, the midpoint of inhibition, the IC50, lay at 1.78 µM.
Next, `CNc1nc2ccccc2n2c(-c3cccc([N+](=O)[O-])c3)cnc12`: 40 µM.
In the case of `CNc1nc2ccccc2n2c(-c3ccccc3OC)cnc12`, the midpoint of inhibition, the IC50, lay at 122 µM.
The compound `CNc1nc2ccccc2n2c(-c3cccc(Br)c3)cnc12` registered an IC50 of 0.65 µM.
`CCOP(=O)(OCC)C(C)NC(=O)N(CCCl)N=O` (configuration not stated) [FOTEMUSTINE] showed an IC50 of 173 µM.
`CNc1nc2ccccc2n2c(-c3cccc(C(F)(F)F)c3)cnc12` registered an IC50 of 1.28 µM.
In the case of `CNc1nc2ccccc2n2c(-c3cccc(F)c3)cnc12`, the IC50 is 24.9 µM.
For the compound `CNc1nc2ccccc2n2c(-c3ccc(OC)cc3)cnc12`, the half-maximal inhibitory concentration (IC50) came to 0.37 µM.
Next, `CNc1nc2ccccc2n2c(-c3cccc(C(=O)O)c3)cnc12`: 3.47 µM; `CNc1nc2ccccc2n2c(-c3cccc(O)c3)cnc12`: 0.56 µM; `CCOc1cccc(-c2cnc3c(NC)nc4ccccc4n23)c1`: 0.3 µM.
Consider `CNc1nc2ccccc2n2c(CCc3ccccc3)cnc12`, for which it took 1.57 µM to reach half-maximal inhibition (IC50).
The value for `CNc1nc2ccccc2n2c(-c3ccccc3)cnc12` was 2.19 µM; that for `CC(C)Cn1cnc2c(N)nc3ccccc3c21` [IMIQUIMOD] was 70.3 µM; that for `CNc1nc2ccccc2n2c(-c3cccc(C#N)c3)cnc12` was 27 µM.
